Assay results published in ChEMBL document CHEMBL5107937, “Synthesis and antitumour evaluation of indole-2-carboxamides against paediatric brain cancer cells” (RSC Med Chem, 2021).

Columns and labels:
KNS-42 [1] = assay: Cytotoxicity against human KNS-42 cells assessed as reduction in cell viability incubated for 72 hrs by PrestoBlue reagent based cell viability assay; assay type: functional; conditions: KNS-42, 72 h
In short: (§1)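 Viability screen run in triplicate. IC50 is the compound dose giving 50% inhibition of cell viability, taken as cytotoxicity.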

KNS-42 [2] = assay: Antiproliferative activity against human KNS-42 cells assessed as cell growth inhibition incubated for 72 hrs by MTT assay; assay type: functional, cell-based; conditions: KNS-42, 72 h
In short: (§2)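 Proliferation screen run in triplicate. IC50 is the compound dose giving 50% inhibition of cell proliferation.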

[3] = Cytotoxicity against human BT-12 cells assessed as reduction in cell viability incubated for 72 hrs by PrestoBlue reagent based cell viability assay; assay type: functional; conditions: BT-12, 72 h; in short: as §1
[4] = Antiproliferative activity against human BT-12 cells assessed as cell growth inhibition incubated for 72 hrs by MTT assay; assay type: functional, cell-based; conditions: BT-12, 72 h; in short: as §2
[5] = Cytotoxicity against human BT-16 cells assessed as reduction in cell viability incubated for 72 hrs by PrestoBlue reagent based cell viability assay; assay type: functional; conditions: BT-16, 72 h; in short: as §1
[6] = Antiproliferative activity against human BT-16 cells assessed as cell growth inhibition incubated for 72 hrs by MTT assay; assay type: functional, cell-based; conditions: BT-16, 72 h; in short: as §2
Daoy [7] = assay: Cytotoxicity against human Daoy cells assessed as reduction in cell viability incubated for 72 hrs by PrestoBlue reagent based cell viability assay; assay type: functional; in short: as §1
Daoy [8] = assay: Antiproliferative activity against human Daoy cells assessed as cell growth inhibition incubated for 72 hrs by MTT assay; assay type: functional, cell-based; in short: as §2
[9] = Cytotoxicity against human HFF-1 cells assessed as reduction in cell viability incubated for 72 hrs by PrestoBlue reagent based cell viability assay; assay type: toxicity; in short: as §1
[10] = Antiproliferative activity against human HFF-1 cells assessed as cell growth inhibition incubated for 72 hrs by MTT assay; assay type: toxicity, cell-based; in short: as §2
Cannabinoid receptor 1 [11] = biological target: T1, Cannabinoid receptor 1 (Homo sapiens, UniProt P21554); assay: Antagonist activity at human CB1R expressed in mouse AtT20 cells by FLIPR membrane potential assay; assay type: functional, cell-based
In short: (§3)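 AtT-20 cells stably carrying human CB1R or human CB2R were pre-incubated with compound or vehicle for 60 minutes. 500 nM CP 55940 was then added and membrane potential responses were recorded. IC50 is for inhibition of the agonist response.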

[12] = Octanol-water partition coefficient, logP of the compound; assay type: physicochemical
Cannabinoid receptor 1 [13] = biological target: T1, Cannabinoid receptor 1; assay: Agonist activity at human CB1R expressed in mouse AtT20 cells at 10 uM by FLIPR membrane potential assay; assay type: functional, cell-based
In short: (§4)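 Agonist mode: AtT-20 cells stably transfected with human CB1R or human CB2R; membrane potential responses recorded.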

Cannabinoid receptor 2 [14] = biological target: T2, Cannabinoid receptor 2 (Homo sapiens, UniProt P34972); assay: Agonist activity at human CB2R expressed in mouse AtT20 cells at 10 uM by FLIPR membrane potential assay; assay type: functional, cell-based; in short: as §4
Cannabinoid receptor 2 [15] = biological target: T2, Cannabinoid receptor 2; assay: Antagonist activity at human CB2R expressed in mouse AtT20 cells at 10 uM by FLIPR membrane potential assay; assay type: functional, cell-based; in short: as §3
Cannabinoid receptor 1 [16] = biological target: T1, Cannabinoid receptor 1; assay: Antagonist activity at human CB1R expressed in mouse AtT20 cells at 10 uM by FLIPR membrane potential assay; assay type: functional, cell-based; in short: as §3

T1 sequence (P21554 whole entry): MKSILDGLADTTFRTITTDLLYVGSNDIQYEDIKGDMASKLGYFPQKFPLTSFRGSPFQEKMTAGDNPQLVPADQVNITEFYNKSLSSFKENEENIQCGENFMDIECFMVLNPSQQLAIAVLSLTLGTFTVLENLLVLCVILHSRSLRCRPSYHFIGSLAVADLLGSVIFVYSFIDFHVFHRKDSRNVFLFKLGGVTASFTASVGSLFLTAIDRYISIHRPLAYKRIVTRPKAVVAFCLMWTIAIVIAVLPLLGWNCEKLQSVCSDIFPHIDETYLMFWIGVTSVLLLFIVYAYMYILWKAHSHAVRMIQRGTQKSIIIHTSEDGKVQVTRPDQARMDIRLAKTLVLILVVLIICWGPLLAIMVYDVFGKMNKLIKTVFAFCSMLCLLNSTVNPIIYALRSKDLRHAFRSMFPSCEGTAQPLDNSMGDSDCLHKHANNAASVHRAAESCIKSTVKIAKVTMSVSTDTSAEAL
T2 sequence (P34972 whole entry): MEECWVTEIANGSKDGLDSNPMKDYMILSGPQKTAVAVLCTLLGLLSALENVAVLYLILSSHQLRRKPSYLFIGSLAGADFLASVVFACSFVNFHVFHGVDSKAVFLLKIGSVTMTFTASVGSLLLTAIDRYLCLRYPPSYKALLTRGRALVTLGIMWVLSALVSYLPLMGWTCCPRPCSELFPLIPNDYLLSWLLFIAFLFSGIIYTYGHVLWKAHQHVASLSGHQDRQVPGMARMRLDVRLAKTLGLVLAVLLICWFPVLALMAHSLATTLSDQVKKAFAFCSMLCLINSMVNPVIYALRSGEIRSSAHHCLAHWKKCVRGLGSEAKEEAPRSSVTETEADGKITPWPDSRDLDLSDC

Row | SMILES | IC50 (KNS-42 [1]) | IC50 (KNS-42 [2]) | further results
1 | O=C(NC12CC3CC(CC(C3)C1)C2)c1cc(=O)c2cc(Cl)ccc2[nH]1 | > 10 µM | 6.11 µM | –
2 | O=C(NC12CC3CC(CC(C3)C1)C2)c1c[nH]c2cc(Cl)cc(Cl)c2c1=O | > 10 µM | 9.17 µM | –
3 | O=C(NCCc1ccc2c(c1)OCO2)c1cc2c(F)cc(F)cc2[nH]1 | 2.34 µM | 2.88 µM | IC50 [3]: 6.08 µM; IC50 [4]: 4.1 µM; IC50 [5]: 2.72 µM; IC50 [6]: 7.53 µM; IC50 (Daoy [7]): 3.65 µM; IC50 (Daoy [8]): 9.91 µM; IC50 at 72 h [9]: 81 µM; IC50 at 72 h [10]: 6.98 µM; IC50 (Cannabinoid receptor 1 [11]): 0.373 µM; logP [12]: 3.02; Activity (Cannabinoid receptor 1 [13]): < 50%; Activity (Cannabinoid receptor 2 [14]): < 50%; inhibition (Cannabinoid receptor 2 [15]): < 50%
4 | O=C(Nc1nc2ccccc2[nH]1)C12CC3CC(CC(C3)C1)C2 | > 10 µM | > 10 µM | –
5 | COc1cccc(CNC(=O)c2cc3c(F)cc(F)cc3[nH]2)c1OC | > 10 µM | > 10 µM | –
6 | O=C(NC12CC3CC(CC(C3)C1)C2)c1nc2ccccc2[nH]1 | > 10 µM | > 10 µM | –
7 | O=C(c1cc2c(F)cc(F)cc2[nH]1)N1CCN(C(=O)C23CC4CC(CC(C4)C2)C3)CC1 | 5.04 µM | 6.62 µM | Activity (Cannabinoid receptor 1 [13]): < 50%; Activity (Cannabinoid receptor 2 [14]): < 50%; inhibition (Cannabinoid receptor 1 [16]): < 50%; inhibition (Cannabinoid receptor 2 [15]): < 50%
8 | O=C(NC12CC3CC(CC(C3)C1)C2)c1cc(=O)c2ccc(Cl)c(Cl)c2[nH]1 | > 10 µM | > 10 µM | –
9 | O=C(NC12CC3CC(CC(C3)C1)C2)c1c[nH]c2cc(Br)ccc2c1=O | > 10 µM | > 10 µM | –
10 | O=C(NC12CC3CC(CC(C3)C1)C2)c1cc2ccccc2n1CCCCO | 4.75 µM | > 10 µM | –
11 | O=C(NC12CC3CC(CC(C3)C1)C2)c1n[nH]c2ccccc12 | > 10 µM | > 10 µM | –
12 | CCCC(C)(C)c1ccc2c(c1)OC(C)(C)[C@@H]1CC=C(C)C[C@@H]21 | > 10 µM | > 10 µM | –
13 | O=C(NC12CC3CC(CC(C3)C1)C2)c1c[nH]c2ccc(Cl)cc2c1=O | > 10 µM | > 10 µM | –
14 | Cc1cccc(CNC(=O)c2cc3c(F)cc(F)cc3[nH]2)c1 | > 10 µM | > 10 µM | –
15 | O=C(Nc1nc2ccccc2[nH]1)c1cc2c(F)cc(F)cc2[nH]1 | 4.49 µM | 4.03 µM | IC50 [3]: 7.65 µM; IC50 [4]: 1.79 µM; IC50 [5]: 1.37 µM; IC50 [6]: 5.41 µM; IC50 (Daoy [7]): 1.02 µM; IC50 (Daoy [8]): 2.31 µM; IC50 at 72 h [9]: 115 µM; IC50 at 72 h [10]: 3.03 µM; logP [12]: 2.69; Activity (Cannabinoid receptor 1 [13]): < 50%; Activity (Cannabinoid receptor 2 [14]): < 50%; inhibition (Cannabinoid receptor 1 [16]): < 50%; inhibition (Cannabinoid receptor 2 [15]): < 50%
